# Source: PubChem BioAssay
# GASC1 inh – inhibitors of human demethylase GASC-1 KDM4C; 96,000 tested, 0.15% active; inhibition, % at 12.5 µM; GST-KDM4C 2-372, H3K9me3 peptide, LANCE TR-FRET;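 active = mean replicate inhibition above about 25%, with at least 55% of replicates also reaching it, limit read from the data, passing the limit was not always enough; inconclusive = only one of those two conditions met; inactive = neither condition met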
# Target sequence (Q9H3R0 2-372 limits assumed): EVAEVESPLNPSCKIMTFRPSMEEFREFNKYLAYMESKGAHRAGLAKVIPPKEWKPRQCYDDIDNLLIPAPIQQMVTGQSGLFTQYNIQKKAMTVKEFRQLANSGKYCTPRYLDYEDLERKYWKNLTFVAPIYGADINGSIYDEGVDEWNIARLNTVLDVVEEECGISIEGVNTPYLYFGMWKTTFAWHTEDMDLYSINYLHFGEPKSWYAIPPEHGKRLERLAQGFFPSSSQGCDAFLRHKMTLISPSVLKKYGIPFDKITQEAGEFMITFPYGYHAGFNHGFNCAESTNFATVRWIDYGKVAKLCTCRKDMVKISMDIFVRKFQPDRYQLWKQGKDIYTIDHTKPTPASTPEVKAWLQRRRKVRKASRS
#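 System: N-terminal GST-fused human GASC-1 (KDM4C) fragment, residues 2-372; amount: enzyme final amount 10 nM; incubation: reaction 30 min RT, detection step 1 h RT; medium: HEPES buffer, pH 7.5, plus ascorbate; technique: LANCE TR-FRET, Eu antibody, ULight-streptavidin, EDTA, ex 340 nm, em 618/671 nm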
# IDH1 R132H inh – IDH1 R132H (human) inhibition; O75874; IDH1 R132H reductase, diaphorase/resazurin fluorescence, 60 min; inhibition, % at 10 µM; 70,000 tested, 0.18% active; AID 624101; in the data active = inhibition above about 34%; inconclusive = no clear call, values can overlap the other calls; inactive = below about 11%;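 also: 0% = DMSO and 100% = no enzyme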
# Pf Dd2 growth – inhibitors of Plasmodium falciparum Dd2 growth. P. falciparum Dd2 growth, SYBR Green, 72 h; stronger effect = lower value. activity change, % at 10 µM. 94,000 tested, 2.3% active. AID 1159554; in the data active = activity change below about -80%; inconclusive = no clear call, values can overlap the other calls
# T cruzi growth-1 – inhibitors of T. cruzi proliferation | AID 624255 | inhibition, % at 8.34 µM | 77,000 tested, 5.9% active | T. cruzi beta-gal in NIH3T3, GalScreen luminescence, 90 h;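 active = mean inhibition above about 93%, with at least 55% of replicates each passing it, limit read from the data, passing the limit was not always enough; inconclusive = only one of those two conditions holds; inactive = neither condition holds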
# T cruzi growth-2 – Trypanosoma cruzi proliferation inhibition; 5,600 tested, 72% active; T. cruzi beta-gal in NIH3T3, GalScreen luminescence, 90 h; inhibition, % at 8.35 µM; shares compounds with T cruzi growth-1; AID 651739;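 active = mean replicate inhibition above about 95% and at least 55% of replicates individually reaching it, limit read from the data; inconclusive = only one of the two criteria is met; inactive = neither criterion is met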
# T cruzi growth-3 – inhibitors of T. cruzi proliferation; shares compounds with T cruzi growth-1; inhibition, % at 2.09 µM; T. cruzi beta-gal in NIH3T3, GalScreen luminescence, 90 h; 5,600 tested, 21% active; AID 651740;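 active = mean inhibition above about 95%, with at least 55% of replicates also reaching it, limit read from the data; inconclusive = meets just one of the two conditions; inactive = meets neither condition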;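 also: plate controls were neutral control median for no effect and positive control median for full effect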
# NIH3T3 tox – cytotoxicity in mouse NIH/3T3 fibroblasts | cytotoxicity (signal decrease), % at 8.35 µM | 5,600 tested, 14% active | NIH/3T3 viability, CellTiter-Glo ATP luminescence, 90 h | AID 651742 | shares compounds with T cruzi growth-1;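 active = mean signal decrease across replicates above about 35% based on untreated-well scatter, with enough replicates individually passing, limit read from the data; inconclusive = no rule stated though some were filed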;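 also: 0% = median of neutral control wells and 100% = median of positive control wells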
# 3T3 cytotox 2 – cytotoxicity in mouse NIH/3T3 fibroblasts. shares compounds with T cruzi growth-1. NIH/3T3 viability, CellTiter-Glo ATP luminescence, 90 h. inhibition, % at 24.9 µM. 5,600 tested, 56% active. AID 651744;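 active = mean loss of cell viability signal at or above a set limit, and enough replicates individually reaching it; inconclusive = meets only the mean limit or only the replicate share; inactive = meets neither condition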;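 also: 0% = median of neutral control wells and 100% = median of positive control wells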
# Starred values were filed as active, the others as inactive; ? = inconclusive; . = no result shown. The list is not random: actives were taken first. Their share in the collection is about 5.8%.
SMILES,GASC1 inh,IDH1 R132H inh,Pf Dd2 growth,T cruzi growth-1,T cruzi growth-2,T cruzi growth-3,NIH3T3 tox,3T3 cytotox 2
Cc1cccc(-c2ccc([C@H]3[C@@H](CO)N4CCCCN(Cc5ccncc5)C[C@@H]34)cc2)c1,4,.,-2,103*,111*,68,25,105*
OC[C@@H]1[C@H](c2ccc(-c3ccc(F)cc3)cc2)[C@H]2CN(Cc3ccccn3)CCCCN12,0,.,-21,99*,107*,92,31,108*
COc1ccccc1-c1ccc([C@@H]2[C@@H](CO)N3CCCCN(C(=O)CN4CCOCC4)C[C@@H]23)cc1,1,.,-21,114*,39,-29,3,26*
COc1ccccc1C#Cc1ccc([C@H]2[C@@H](CO)N(C(=O)C3CC3)[C@H]2C#N)cc1,.,0,?,89,.,.,.,.
CCCC#Cc1cnc2c(c1)C(=O)N([C@H](C)CO)C[C@H](C)[C@H](CN(C)S(=O)(=O)c1ccccc1)O2,0,1,-54,46,.,.,.,.
C[C@@H]1CN([C@@H](C)CO)S(=O)(=O)c2ccc(-c3ccncc3)cc2O[C@H]1CN(C)C(=O)Nc1ccc(F)cc1,-3,.,4,102*,101*,86,-11,64*
CCS(=O)(=O)N1CCCCN2[C@H](CO)[C@@H](c3ccc(-c4cccc(C#N)c4)cc3)[C@@H]2C1,-2,.,-89*,108*,68,0,14,69*
O=C(c1cccc(F)c1)N1CCCCN2[C@@H](CO)[C@H](c3ccc(C#CC4(O)CCCC4)cc3)[C@@H]2C1,0,.,11,?,92,84,6,?
COc1ccc(NC(=O)Nc2ccc3c(c2)C(=O)N([C@H](C)CO)C[C@@H](C)[C@@H](CN(C)S(=O)(=O)c2ccc(OC)cc2)O3)cc1,3,-1,24,16,.,.,.,.
C[C@H](CO)N1C[C@H](C)[C@@H](CN(C)Cc2cncnc2)Oc2cc(/C=C/c3ccccc3)ccc2S1(=O)=O,-4,0,-52,121*,98*,102*,41*,81*
COc1ccc(CCO[C@@H]2O[C@H](CO[C@@H]3OC[C@H](O)[C@H](O)[C@H]3O)[C@@H](OC(=O)/C=C/c3ccc(O)c(OC)c3)[C@H](O[C@@H]3O[C@@H](C)[C@H](O)[C@@H](O)[C@H]3O)[C@H]2O)cc1O,.,0,.,.,.,.,.,.
C[C@H](CO)N1C[C@H](C)[C@H](CN(C)S(=O)(=O)c2ccc(F)cc2)OCCCC[C@H](C)Oc2ccc(NC(=O)Cc3ccccc3)cc2C1=O,0,-4,-74,51,.,.,.,.
CCCC#Cc1ccc([C@H]2[C@H]3CN(CC4CCOCC4)CCCCN3[C@H]2CO)cc1,1,.,-8,65,.,.,.,.
Cc1cc(NC(=O)CCCN2C(=O)c3cccc4cccc(c34)C2=O)n(-c2ccccc2)n1,.,0,.,.,.,.,.,.
C[C@H](CO)N1C[C@H](C)[C@@H](CN(C)Cc2ccccc2)Oc2ccc(NC(=O)c3ccncc3)cc2CC1=O,0,3,8,68,.,.,.,.
O=C(COc1ccc([N+](=O)[O-])cc1)Nc1ccccc1OC(F)F,.,1,.,.,.,.,.,.
CCCC#Cc1ccc([C@@H]2[C@H]3CN(S(=O)(=O)CC)CCCCN3[C@H]2CO)cc1,0,.,6,17,.,.,.,.
CC(C)C#Cc1ccc([C@@H]2[C@@H](CO)N3CCCCN(CC4CC4)C[C@@H]23)cc1,0,.,4,?,95*,73,?,106*
O=S(=O)(c1cccs1)N1CCCCN2[C@H](C1)[C@@H](c1ccc(Br)cc1)[C@@H]2CO,0,.,14,103*,104*,15,?,11
CCOC(=O)c1ccc(NC(=O)CN2c3cccc4cccc(c34)S2(=O)=O)cc1,.,0,.,.,.,.,.,.
Cc1nc(NCC2CCCO2)c2c(C)c(C)sc2n1 (configuration not stated),.,1,.,.,.,.,.,.
Cc1noc(C)c1S(=O)(=O)N(C)C[C@H]1OCCCC[C@H](C)Oc2ccc(NC(=O)Nc3ccc4c(c3)OCO4)cc2C(=O)N([C@@H](C)CO)C[C@@H]1C,-1,1,-78,?,106*,4,0,-3
C[C@H](CO)N1C[C@H](C)[C@H](CN(C)C(=O)Nc2ccc(F)cc2)Oc2ncc(C#Cc3ccccc3)cc2C1=O,-3,.,-67,110*,80,31,57*,103*
COc1ccccc1C#Cc1ccc2c(c1)O[C@H](CN(C)Cc1ccccc1)[C@@H](C)CN([C@@H](C)CO)S2(=O)=O,-3,0,-57,121*,99*,111*,11,99*
C[C@H]1CN([C@@H](C)CO)C(=O)Cc2cc(N(C)C)ccc2O[C@@H]1CN(C)Cc1ccc(Cl)c(Cl)c1,1,0,-30,128*,116*,61,3,101*
SMILES,GASC1 inh,IDH1 R132H inh,Pf Dd2 growth,T cruzi growth-1,T cruzi growth-2,T cruzi growth-3,NIH3T3 tox,3T3 cytotox 2
C[C@@H]1CN([C@@H](C)CO)C(=O)CCCn2cc(nn2)CO[C@H]1CN(C)Cc1ccc(Cl)c(Cl)c1,1,-3,8,135*,77,74,-30,0
CCCC#Cc1ccc([C@H]2[C@@H](C#N)N(C(=O)C3CC3)[C@H]2CO)cc1,0,.,-38,?,?,?,6,41*
COc1ccc(NC(=O)N(C)C[C@@H]2Oc3cc(-c4ccc(C)cc4)ccc3S(=O)(=O)N([C@@H](C)CO)C[C@@H]2C)cc1,-2,0,-87*,104*,115*,70,?,43*
Cc1ccc(S(=O)(=O)N(C)C[C@@H]2OCCCC[C@@H](C)Oc3ccc(NS(=O)(=O)c4ccc(Cl)cc4)cc3C(=O)N([C@@H](C)CO)C[C@@H]2C)cc1,0,.,-57,110*,100*,113*,10,46*
C[C@@H]1CN([C@@H](C)CO)S(=O)(=O)c2ccc(C3=CCCC3)cc2O[C@@H]1CN(C)Cc1cccnc1,-1,.,-15,100*,?,33,?,46*
C[C@@H]1CN([C@H](C)CO)C(=O)c2cc(NC(=O)Cc3ccccc3)ccc2O[C@@H](C)CCCCO[C@H]1CN(C)C(=O)Nc1ccc2c(c1)OCO2,0,4,-74,53,.,.,.,.
C[C@H](CO)N1C[C@H](C)[C@H](CN(C)Cc2ccc(Cl)c(Cl)c2)Oc2c(NC(=O)Nc3ccc4c(c3)OCO4)cccc2C1=O,2,.,-30,?,101*,90,8,27*
C[C@@H]1CN([C@H](C)CO)C(=O)c2cccc(NC(=O)Nc3ccccc3)c2O[C@@H]1CN(C)C(=O)Nc1ccccc1,0,.,-41,64,.,.,.,.
